{"source": "ChEMBL document CHEMBL4689842", "about": "“EUbOPEN Chemogenomics Library wave 1” (2021)", "system": "U2OS", "assay": "Multiplex assay against U2OS", "assay_type": "toxicity, cell-based", "details": "human", "in_short": "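Four dyes were applied at seeding to live cells: Hoechst33342, BioTracker Green Microtubule Cytoskeleton Dye, MitoTracker Red and Annexin V Alexa Fluor 680. Imaging after compound addition used a CQ1 microscope at 37°C and 5% CO2. CellPathfinder machine-learning gating then sorted cells into Hoechst high-intensity objects or normal cells, normal cells into healthy, pyknosed or fragmented nuclei, and pyknosed cells into mitotic or apoptotic, with tubulin, mitochondrial-mass and membrane-permeability phenotypes given as per cents of healthy-nucleus cells.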", "key": {"[1]": {"details": "12 h, 1 µM, compound concentration 1 uM, replicate 1"}, "[2]": {"details": "12 h, 1 µM, compound concentration 1 uM, replicate 2"}, "[3]": {"details": "12 h, 10 µM, compound concentration 10 uM, replicate 1"}, "[4]": {"details": "12 h, 10 µM, compound concentration 10 uM, replicate 2"}, "[5]": {"details": "24 h, 1 µM, compound concentration 1 uM, replicate 1"}, "[6]": {"details": "24 h, 1 µM, compound concentration 1 uM, replicate 2"}, "[7]": {"details": "24 h, 10 µM, compound concentration 10 uM, replicate 1"}, "[8]": {"details": "24 h, 10 µM, compound concentration 10 uM, replicate 2"}, "[9]": {"details": "48 h, 10 µM, compound concentration 10 uM, replicate 1"}, "[10]": {"details": "48 h, 10 µM, compound concentration 10 uM, replicate 2"}}, "note": "Several values for one entry are separate records, joined by “and”; a condition that tells them apart may be missing. Identical values can stand only once.", "data": [{"compound": "CN[C@@H]1C[C@H]2O[C@@](C)([C@@H]1OC)n1c3ccccc3c3c4c(c5c6ccccc6n2c5c31)C(=O)NC4", "note": "[STAUROSPORINE]", "values": [{"measurement": "Population Apoptotic (%)", "setting": "[1]", "result": 53, "unit": "%"}, {"measurement": "Population Fragmented Nuclei (%)", "setting": "[1]", "result": 47, "unit": "%"}, {"measurement": "Population Healthy Nuclei (%)", "setting": "[1]", "result": 12, "unit": "%"}, {"measurement": "Population Hoechst High Intensity Objects (%)", "setting": "[1]", "result": 4, "unit": "%"}, {"measurement": "Population Membrane Permeable-Phenotype (%)", "setting": "[1]", "result": 89, "unit": "%"}, {"measurement": "Population Mitochondria Different-Phenotype (%)", "setting": "[1]", "result": 57, "unit": "%"}, {"measurement": "Population Mitotic Cells (%)", "setting": "[1]", "result": 46, "unit": "%"}, {"measurement": "Population Normal (%)", "setting": "[1]", "result": 95, "unit": "%"}, {"measurement": "Population Pyknosed Nuclei (%)", "setting": "[1]", "result": 40, "unit": "%"}, {"measurement": "Population Tubulin-Different-Phenotype (%)", "setting": "[1]", "result": 89, "unit": "%"}, {"measurement": "Population Apoptotic (%)", "setting": "[2]", "result": 62, "unit": "%"}, {"measurement": "Population Fragmented Nuclei (%)", "setting": "[2]", "result": 65, "unit": "%"}, {"measurement": "Population Healthy Nuclei (%)", "setting": "[2]", "result": 3, "unit": "%"}, {"measurement": "Population Hoechst High Intensity Objects (%)", "setting": "[2]", "result": 7, "unit": "%"}, {"measurement": "Population Membrane Permeable-Phenotype (%)", "setting": "[2]", "result": 100, "unit": "%"}, {"measurement": "Population Mitochondria Different-Phenotype (%)", "setting": "[2]", "result": 83, "unit": "%"}, {"measurement": "Population Mitotic Cells (%)", "setting": "[2]", "result": 37, "unit": "%"}, {"measurement": "Population Normal (%)", "setting": "[2]", "result": 92, "unit": "%"}, {"measurement": "Population Pyknosed Nuclei (%)", "setting": "[2]", "result": 30, "unit": "%"}, {"measurement": "Population Tubulin-Different-Phenotype (%)", "setting": "[2]", "result": 91, "unit": "%"}, {"measurement": "Population Apoptotic (%)", "setting": "[3]", "result": "51% and 87% and 83%"}, {"measurement": "Population Fragmented Nuclei (%)", "setting": "[3]", "result": "45% and 41% and 40%"}, {"measurement": "Population Healthy Nuclei (%)", "setting": "[3]", "result": "5% and 0% and 1%"}, {"measurement": "Population Hoechst High Intensity Objects (%)", "setting": "[3]", "result": "6% and 7% and 3%"}, {"measurement": "Population Membrane Permeable-Phenotype (%)", "setting": "[3]", "result": "94% and 100% and 71%"}, {"measurement": "Population Mitochondria Different-Phenotype (%)", "setting": "[3]", "result": "50% and 100% and 85%"}, {"measurement": "Population Normal (%)", "setting": "[3]", "result": "93% and 92% and 96%"}, {"measurement": "Population Pyknosed Nuclei (%)", "setting": "[3]", "result": "48% and 57% and 58%"}, {"measurement": "Population Tubulin-Different-Phenotype (%)", "setting": "[3]", "result": "94% and 100%"}, {"measurement": "Population Apoptotic (%)", "setting": "[4]", "result": "86% and 56% and 73%"}, {"measurement": "Population Fragmented Nuclei (%)", "setting": "[4]", "result": "26% and 64% and 42%"}, {"measurement": "Population Healthy Nuclei (%)", "setting": "[4]", "result": "15% and 6% and 12%"}, {"measurement": "Population Hoechst High Intensity Objects (%)", "setting": "[4]", "result": "15% and 8%"}, {"measurement": "Population Membrane Permeable-Phenotype (%)", "setting": "[4]", "result": "95% and 84%"}, {"measurement": "Population Mitochondria Different-Phenotype (%)", "setting": "[4]", "result": "75% and 71% and 84%"}, {"measurement": "Population Normal (%)", "setting": "[4]", "result": "84% and 91%"}, {"measurement": "Population Pyknosed Nuclei (%)", "setting": "[4]", "result": "29% and 45%"}, {"measurement": "Population Tubulin-Different-Phenotype (%)", "setting": "[4]", "result": "91% and 92%"}, {"measurement": "Population Apoptotic (%)", "setting": "[5]", "result": 93, "unit": "%"}, {"measurement": "Population Fragmented Nuclei (%)", "setting": "[5]", "result": 34, "unit": "%"}, {"measurement": "Population Healthy Nuclei (%)", "setting": "[5]", "result": 22, "unit": "%"}, {"measurement": "Population Hoechst High Intensity Objects (%)", "setting": "[5]", "result": 14, "unit": "%"}, {"measurement": "Population Membrane Permeable-Phenotype (%)", "setting": "[5]", "result": 96, "unit": "%"}, {"measurement": "Population Mitochondria Different-Phenotype (%)", "setting": "[5]", "result": 56, "unit": "%"}, {"measurement": "Population Mitotic Cells (%)", "setting": "[5]", "result": 6, "unit": "%"}, {"measurement": "Population Normal (%)", "setting": "[5]", "result": 85, "unit": "%"}, {"measurement": "Population Pyknosed Nuclei (%)", "setting": "[5]", "result": 42, "unit": "%"}, {"measurement": "Population Tubulin-Different-Phenotype (%)", "setting": "[5]", "result": 92, "unit": "%"}, {"measurement": "Population Apoptotic (%)", "setting": "[6]", "result": 94, "unit": "%"}, {"measurement": "Population Fragmented Nuclei (%)", "setting": "[6]", "result": 58, "unit": "%"}, {"measurement": "Population Healthy Nuclei (%)", "setting": "[6]", "result": 10, "unit": "%"}, {"measurement": "Population Hoechst High Intensity Objects (%)", "setting": "[6]", "result": 13, "unit": "%"}, {"measurement": "Population Membrane Permeable-Phenotype (%)", "setting": "[6]", "result": 95, "unit": "%"}, {"measurement": "Population Mitochondria Different-Phenotype (%)", "setting": "[6]", "result": 66, "unit": "%"}, {"measurement": "Population Mitotic Cells (%)", "setting": "[6]", "result": 5, "unit": "%"}, {"measurement": "Population Normal (%)", "setting": "[6]", "result": 86, "unit": "%"}, {"measurement": "Population Pyknosed Nuclei (%)", "setting": "[6]", "result": 31, "unit": "%"}, {"measurement": "Population Tubulin-Different-Phenotype (%)", "setting": "[6]", "result": 91, "unit": "%"}, {"measurement": "Population Apoptotic (%)", "setting": "[7]", "result": "93% and 90% and 94%"}, {"measurement": "Population Fragmented Nuclei (%)", "setting": "[7]", "result": "48% and 46% and 38%"}, {"measurement": "Population Healthy Nuclei (%)", "setting": "[7]", "result": "0% and 15%"}, {"measurement": "Population Hoechst High Intensity Objects (%)", "setting": "[7]", "result": "5% and 11%"}, {"measurement": "Population Mitochondria Different-Phenotype (%)", "setting": "[7]", "result": "50% and 45%"}, {"measurement": "Population Mitotic Cells (%)", "setting": "[7]", "result": "6% and 9% and 5%"}, {"measurement": "Population Normal (%)", "setting": "[7]", "result": "94% and 88%"}, {"measurement": "Population Pyknosed Nuclei (%)", "setting": "[7]", "result": "50% and 52% and 45%"}, {"measurement": "Population Tubulin-Different-Phenotype (%)", "setting": "[7]", "result": "50% and 100% and 94%"}, {"measurement": "Population Apoptotic (%)", "setting": "[8]", "result": "88% and 96% and 77%"}, {"measurement": "Population Hoechst High Intensity Objects (%)", "setting": "[8]", "result": "27% and 26%"}, {"measurement": "Population Membrane Permeable-Phenotype (%)", "setting": "[8]", "result": "95% and 92%"}, {"measurement": "Population Mitochondria Different-Phenotype (%)", "setting": "[8]", "result": "95% and 69% and 92%"}, {"measurement": "Population Normal (%)", "setting": "[8]", "result": "72% and 73%"}, {"measurement": "Population Pyknosed Nuclei (%)", "setting": "[8]", "result": "36% and 23% and 38%"}, {"measurement": "Population Tubulin-Different-Phenotype (%)", "setting": "[8]", "result": "95% and 92%"}, {"measurement": "Population Apoptotic (%)", "setting": "[9]", "result": 95, "unit": "%"}, {"measurement": "Population Fragmented Nuclei (%)", "setting": "[9]", "result": "51% and 55%"}, {"measurement": "Population Healthy Nuclei (%)", "setting": "[9]", "result": 0, "unit": "%"}, {"measurement": "Population Hoechst High Intensity Objects (%)", "setting": "[9]", "result": "7% and 11%"}, {"measurement": "Population Mitochondria Different-Phenotype (%)", "setting": "[9]", "result": "66% and 100%"}, {"measurement": "Population Mitotic Cells (%)", "setting": "[9]", "result": 4, "unit": "%"}, {"measurement": "Population Normal (%)", "setting": "[9]", "result": "92% and 88%"}, {"measurement": "Population Pyknosed Nuclei (%)", "setting": "[9]", "result": "47% and 43%"}, {"measurement": "Population Tubulin-Different-Phenotype (%)", "setting": "[9]", "result": 100, "unit": "%"}, {"measurement": "Population Apoptotic (%)", "setting": "[10]", "result": "89% and 100%"}, {"measurement": "Population Fragmented Nuclei (%)", "setting": "[10]", "result": "22% and 13%"}, {"measurement": "Population Healthy Nuclei (%)", "setting": "[10]", "result": "49% and 56%"}, {"measurement": "Population Hoechst High Intensity Objects (%)", "setting": "[10]", "result": "18% and 25%"}, {"measurement": "Population Mitochondria Different-Phenotype (%)", "setting": "[10]", "result": "96% and 92%"}, {"measurement": "Population Mitotic Cells (%)", "setting": "[10]", "result": "10% and 0%"}, {"measurement": "Population Normal (%)", "setting": "[10]", "result": "81% and 74%"}, {"measurement": "Population Pyknosed Nuclei (%)", "setting": "[10]", "result": "28% and 30%"}, {"measurement": "Population Tubulin-Different-Phenotype (%)", "setting": "[10]", "result": "96% and 92%"}]}]}
